Results published in article PMC7508885 (SLAS discovery : advancing life sciences R & D, 2020).
pIC50, pKi: −log10 of the molar value.

Assays:
[1] = molecular target: T1, P. aeruginosa TyrRS-S (Pseudomonas aeruginosa, UniProt Q9HWP3); test: ATP:PPi exchange reaction; assay type: biochemical; details: other substrate (Tyr or ATP) held at 2 mM; enzyme 0.4 μM
[2] = molecular target: T2, P. aeruginosa TyrRS-Z (Pseudomonas aeruginosa, UniProt Q9I5Q3); test: ATP:PPi exchange reaction; assay type: biochemical; details: other substrate (Tyr or ATP) held at 2 mM; enzyme 0.4 μM
T2 sequence (Q9I5Q3 whole entry): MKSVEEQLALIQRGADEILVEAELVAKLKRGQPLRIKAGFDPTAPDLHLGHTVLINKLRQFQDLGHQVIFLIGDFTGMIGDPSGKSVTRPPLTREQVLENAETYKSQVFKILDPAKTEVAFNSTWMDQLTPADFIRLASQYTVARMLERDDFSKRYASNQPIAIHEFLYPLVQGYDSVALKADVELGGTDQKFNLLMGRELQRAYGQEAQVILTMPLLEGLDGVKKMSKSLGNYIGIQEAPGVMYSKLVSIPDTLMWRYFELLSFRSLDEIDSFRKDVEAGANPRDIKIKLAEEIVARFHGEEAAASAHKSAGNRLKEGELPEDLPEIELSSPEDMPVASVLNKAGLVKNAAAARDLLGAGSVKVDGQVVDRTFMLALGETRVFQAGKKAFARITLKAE

[3] = molecular target: T1, P. aeruginosa TyrRS-S; test: SPA-based tRNA aminoacylation assay; assay type: biochemical
[4] = molecular target: T1, P. aeruginosa TyrRS-S; test: Binding mode assay; assay type: biochemical; details: for shift in the IC50 with increasing ATP concentration (competition with ATP): ATP 25-1000 μM, Tyr held constant; for shift in the IC50 with increasing ATP concentration (competition with ATP) / shift in the IC50 with increasing Tyr concentration (competition with Tyr): TyrRS-S 0.05 μM; for shift in the IC50 with increasing Tyr concentration (competition with Tyr): Tyr 25-300 μM, ATP held at 2.5 mM
[5] = system: Moraxella catarrhalis (ATCC 25238); test: Broth microdilution MIC testing; assay type: cell-based; details: Gram-negative M. catarrhalis
Outline: (§1)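 Broth microdilution MIC testing following CLSI guideline M7-A7, run against a 10-strain bacterial panel that included E. coli and P. aeruginosa efflux-pump mutants and a hypersensitive P. aeruginosa strain.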

[6] = system: Haemophilus influenzae (ATCC 49766); test: Broth microdilution MIC testing; assay type: cell-based; details: Gram-negative respiratory pathogen H. influenzae
Outline: as §1

[7] = system: human embryonic kidney 293 cells (HEK293); test: In vitro cytotoxicity test; assay type: cell-based; details: 25-400 μg/mL, 24 h, triplicate
[8] = molecular target: T2, P. aeruginosa TyrRS-Z; test: SPA-based tRNA aminoacylation assay; assay type: biochemical
[9] = system: HEK-293 cell line; details: quantitative high-throughput screening; ref PubChem CID 53183345; cited from earlier work
[10] = system: NIH-3T3 cell line; details: quantitative high-throughput screening; ref PubChem CID 53183345; cited from earlier work
[11] = system: S. aureus TyrRS; details: cited from earlier work
[12] = system: TyrRS; details: cited from earlier work
[13] = system: LysRS; details: cited from earlier work
[14] = system: eukaryotic LysRS; details: cited from earlier work

T1 sequence (Q9HWP3 whole entry): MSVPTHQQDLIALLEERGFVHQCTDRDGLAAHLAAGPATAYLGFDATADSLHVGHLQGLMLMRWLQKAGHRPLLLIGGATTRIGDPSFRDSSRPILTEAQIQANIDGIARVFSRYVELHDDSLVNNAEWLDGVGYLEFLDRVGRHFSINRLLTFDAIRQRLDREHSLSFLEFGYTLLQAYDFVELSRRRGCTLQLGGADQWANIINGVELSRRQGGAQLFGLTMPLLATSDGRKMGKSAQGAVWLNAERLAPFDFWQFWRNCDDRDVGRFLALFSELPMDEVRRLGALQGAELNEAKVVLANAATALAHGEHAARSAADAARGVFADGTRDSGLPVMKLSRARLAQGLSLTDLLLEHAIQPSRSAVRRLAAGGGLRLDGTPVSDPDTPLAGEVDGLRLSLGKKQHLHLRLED

SMILES	shift in the IC50 with increasing ATP concentration (competition with ATP) [4]	shift in the IC50 with increasing Tyr concentration (competition with Tyr) [4]	inhibition of cultures (MIC testing) [5]	toxicity to human cell cultures [7]	effect on TyrRS [12]	also measured
Nc1ncnc2c1ncn2[C@@H]1O[C@H](COP(=O)(O)OP(=O)(O)OP(=O)(O)O)[C@@H](O)[C@H]1O [ATP]	–	–	–	–	–	kcat^obs for interaction with TyrRS-S [1]: 1.0 s⁻¹; kcat^obs for interaction with TyrRS-Z [2]: 3.8 s⁻¹
O=C1Nc2ccccc2Oc2cc(N3CCc4ccccc4C3)c(S(=O)(=O)N3CCCCC3)cc21 [BCD37H06, 3-(3,4-dihydroisoquinolin-2(1H)-yl)-2-(piperidin-1-ylsulfonyl) dibenzo[b,f][1,4]oxazepin-11(10H)-one]	no shift in the IC50	no shift in the IC50	inhibited	failed to exhibit toxic effects at any concentrations tested	–	pIC50 [3]: 4.62; effectiveness against cultures (MIC testing) [6]: effective
CC(=O)N1CCc2cc(Br)c(S(=O)(=O)NCCN3CCCCC3C)cc21 (stereo not shown) [BCD38C11, 1-acetyl-5-bromo-N-[2-(2-methylpiperidin-1-yl)ethyl]indoline-6-sulfonamide]	increased with increasing ATP concentrations	no change in the IC50 values	inhibited	failed to exhibit toxic effects at any concentrations tested	–	pIC50 [3]: 4.15; pIC50 [8]: 3.62; pKi [4]: 5.28
Cc1ccc(N2CN(CC(=O)Nc3cccc(Cl)c3)S(=O)(=O)c3cccnc32)cc1 [BCD49D09, N1-(3-chlorophenyl)-2-[4-(4-methylphenyl)-1,1-dioxo-3,4-dihydro-1λ6-pyrido[2,3-e][1,2,4]thiadiazin-2(1H)-yl] acetamide]	increased with increasing ATP concentrations	no change in the IC50 values	inhibited	failed to exhibit toxic effects at any concentrations tested	–	–
O=C(c1ccccc1)N1CCCn2cc(-c3ccc4c(c3)OCO4)nc21 [BCD54B04, [2-(1,3-benzodioxol-5-yl)-6,7-dihydroimidazo[1,2-a]pyrimidin-8(5H)-yl](phenyl) methanone]	no shift in the IC50	no shift in the IC50	inhibited	failed to exhibit toxic effects at any concentrations tested	–	pIC50 [3]: 4.30; effectiveness against cultures (MIC testing) [6]: effective; toxicity in HEK-293 cell line [9]: nontoxic; toxicity in NIH-3T3 cell line [10]: nontoxic
N[C@@H](Cc1ccc(O)cc1)C(=O)NC(C(=O)O)[C@H]1[C@H](O)[C@]2(O)CO[C@@H]([C@@H]2O)N1O (stereo partly shown) [SB-219383]	–	–	–	–	–	IC50 against S. aureus TyrRS [11]: low nanomolar range
COc1ccc(-c2cc(=O)c3c(O)cc(O)cc3o2)cc1 [acacetin]	–	–	–	–	inhibitory effects	–
C=CC1=C(C)/C(=C/c2[nH]c(Cc3[nH]c(/C=C4\NC(=O)C(C)=C4C=C)c(C)c3CCC(=O)O)c(CCC(=O)O)c2C)NC1=O [bilirubin]	–	–	–	–	–	inhibition of LysRS [13]: specific inhibitor of ATP binding
O=c1cc(-c2ccccc2)oc2cc(O)cc(O)c12 [chrysin]	–	–	–	–	inhibitory effects	–
C[C@H]1CCC[C@H](C[C@H]2Cc3cc(O)cc(O)c3C(=O)O2)O1 [cladosporin]	–	–	–	–	–	inhibition of eukaryotic LysRS [14]: potent ATP competitive inhibitor
O=C(O[C@@H]1Cc2c(O)cc(O)cc2O[C@@H]1c1cc(O)c(O)c(O)c1)c1cc(O)c(O)c(O)c1 [epigallocatechin, gallate]	–	–	–	–	inhibitory effects	–
COc1ccc(-c2oc3cc(O)cc(O)c3c(=O)c2O)cc1 [kaempferide]	–	–	–	–	inhibitory effects	–
